Measurements reported in ChEMBL document CHEMBL5661986, “Discovery of the SMYD3 Inhibitor BAY-6035 Using Thermal Shift Assay (TSA)-Based High-Throughput Screening” (SLAS Discov, 2021).
Converted amounts (≈) assume the structure as drawn. The source made the active and inactive calls. The calls are words filed in the database; no cut-off is given here.

Legend:
[1] = Kinetic solubility of the compound at pH 6.5; format: physicochemical; details: buffer, read-out: Kinetic_solubility
[2] = molecular target: T1, Histone-lysine N-methyltransferase SMYD3 (Homo sapiens) (UniProt Q9H7B4); assay: Binding affinity to recombinant human SMYD3 expressed in Escherichia coli assessed as change in gibbs binding free energy by isothermal titration calorimetry
T1 sequence (whole entry): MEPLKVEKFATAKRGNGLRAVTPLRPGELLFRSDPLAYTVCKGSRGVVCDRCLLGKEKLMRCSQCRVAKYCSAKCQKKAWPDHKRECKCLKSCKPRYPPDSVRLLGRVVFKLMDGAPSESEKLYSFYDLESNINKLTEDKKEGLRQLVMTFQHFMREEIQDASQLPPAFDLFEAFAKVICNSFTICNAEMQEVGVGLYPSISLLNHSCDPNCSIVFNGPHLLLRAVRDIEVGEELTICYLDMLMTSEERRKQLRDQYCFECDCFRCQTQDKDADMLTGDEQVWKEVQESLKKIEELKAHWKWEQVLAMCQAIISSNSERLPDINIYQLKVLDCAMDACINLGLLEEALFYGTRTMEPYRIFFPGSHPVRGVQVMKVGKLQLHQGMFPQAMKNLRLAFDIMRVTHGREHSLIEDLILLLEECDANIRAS
In short: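 Syringe held compound at 0.3 mM in 20 mM HEPES pH 7.4, 150 mM NaCl, 0.005% Tween 20, 2.5% DMSO; eight 4 µL injections at 180 s intervals into SMYD3.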

[3] = molecular target: T2, Histone-lysine N-methyltransferase SMYD3 (Homo sapiens, UniProt Q9H7B4); assay: Binding affinity to biotinylated SMYD3 (unknown origin) assessed as dissociation constant using S-adenosyl-l-methionine as substrate by surface plasmon resonance analysis
T2 sequence (Q9H7B4 whole entry): T1 sequence (whole entry)
In short: (§1)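 Biotinylated SMYD3 (aa 1–428) captured (~4700 RU) on streptavidin chip, empty reference flow cell; 25 °C; running buffer 20 mM HEPES pH 7.4, 150 mM NaCl, 3 mM EDTA, 0.05% Tween-20, 2% DMSO, plus 50 µM SAM. Single-cycle kinetics, five concentrations 25–2000 nM, 60 s contact, 300 s dissociation, 30 µL/min; triplicate.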

[4] = molecular target: T1, Histone-lysine N-methyltransferase SMYD3 (Homo sapiens); assay: Binding affinity to biotinylated SMYD3 (unknown origin) assessed as association rate constant (Kon) using S-adenosyl-l-methionine as substrate by surface plasmon resonance analysis; in short: as §1
[5] = molecular target: T1, Histone-lysine N-methyltransferase SMYD3 (Homo sapiens); assay: Binding affinity to biotinylated SMYD3 (unknown origin) assessed as dissociation rate constant (Koff) using S-adenosyl-l-methionine as substrate by surface plasmon resonance analysis; in short: as §1
[6] = molecular target: Histone-lysine N-methyltransferase ASH1L (Homo sapiens) (UniProt Q9NR48); assay: Inhibition of ASH1L (unknown origin)
[7] = molecular target: DNA (cytosine-5)-methyltransferase 1 (Homo sapiens) (UniProt P26358); assay: Inhibition of DNMT1 (unknown origin)
[8] = molecular target: Histone-lysine N-methyltransferase, H3 lysine-79 specific (Homo sapiens) (UniProt Q8TEK3); assay: Inhibition of DOT1L (unknown origin)
[9] = molecular target: METTL3/METTL14 (Homo sapiens) (UniProt Q86U44+Q9HCE5); assay: Inhibition of METTL3/METTL14 (unknown origin); format: protein-complex assay
[10] = molecular target: Histone-lysine N-methyltransferase NSD2 (Homo sapiens) (UniProt O96028); assay: Inhibition of NSD2 (unknown origin)
[11] = molecular target: Protein arginine N-methyltransferase 1 (Homo sapiens) (UniProt Q99873); assay: Inhibition of PRMT1 (unknown origin)
[12] = molecular target: Protein arginine N-methyltransferase 3 (Homo sapiens) (UniProt O60678); assay: Inhibition of PRMT3 (unknown origin)
[13] = molecular target: Protein arginine N-methyltransferase 6 (Homo sapiens) (UniProt Q96LA8); assay: Inhibition of PRMT6 (unknown origin)
[14] = molecular target: Histone-lysine N-methyltransferase SETD7 (Homo sapiens) (UniProt Q8WTS6); assay: Inhibition of SETD7 (unknown origin)
[15] = molecular target: Histone-lysine N-methyltransferase SUV39H1 (Homo sapiens) (UniProt O43463); assay: Inhibition of SUV39H1 (unknown origin)
[16] = molecular target: Histone-lysine N-methyltransferase SUV39H2 (Homo sapiens) (UniProt Q9H5I1); assay: Inhibition of SUV39H2 (unknown origin)
[17] = molecular target: Aurora kinase A (Homo sapiens, UniProt O14965); assay: Inhibition of Aurora A (unknown origin) by HTRF assay
[18] = molecular target: Cyclin-dependent kinase 13 (Homo sapiens, UniProt Q14004); assay: Inhibition of CDK13 (unknown origin) by using c-myc peptide as substrate in presence of ATP
[19] = molecular target: Casein kinase I isoform gamma-3 (Homo sapiens, UniProt Q9Y6M4); assay: Inhibition of CSNK1G3 (unknown origin)
[20] = molecular target: Epidermal growth factor receptor (Homo sapiens, UniProt P00533); assay: Inhibition of EGFR (unknown origin) in presence of ATP
[21] = molecular target: Mitogen-activated protein kinase 7 (Homo sapiens, UniProt Q13164); assay: Inhibition of GST-tagged ERK5 catalytic domain (unknown origin) in presence of ATP
[22] = molecular target: Interleukin-1 receptor-associated kinase 4 (Homo sapiens, UniProt Q9NWZ3); assay: Inhibition of IRAK4 (unknown origin) in BGG-buffer in presence of ATP
[23] = molecular target: MAP kinase-interacting serine/threonine-protein kinase 1 (Homo sapiens, UniProt Q9BUB5); assay: Inhibition of MKNK1 (unknown origin) in presence of ATP
[24] = molecular target: MAP kinase-interacting serine/threonine-protein kinase 2 (Homo sapiens, UniProt Q9HBH9); assay: Inhibition of MKNK2 (unknown origin) in presence of ATP
[25] = molecular target: Serine/threonine-protein kinase 4 (Homo sapiens, UniProt Q13043); assay: Inhibition of MST1 (unknown origin)
[26] = molecular target: Ribosomal protein S6 kinase alpha-6 (Homo sapiens, UniProt Q9UK32); assay: Inhibition of RSK4 (unknown origin)
[27] = molecular target: Serine/threonine-protein kinase TBK1 (Homo sapiens, UniProt Q9UHD2); assay: Inhibition of TBK1 (unknown origin) in presence of ATP by HTRF assay
[28] = test system: HaCaT; assay: Antiproliferative activity against human HaCaT cells assessed as inhibition of cell viability measured for 3 to 5 days by alamar blue staining based assay; format: functional
[29] = test system: HT-29; assay: Antiproliferative activity against human HT-29 cells assessed as inhibition of cell viability measured for 3 to 5 days by alamar blue staining based assay; format: functional
[30] = test system: Jurkat; assay: Antiproliferative activity against human Jurkat cells assessed as inhibition of cell viability measured for 3 to 5 days by alamar blue staining based assay; format: functional
[31] = test system: MDA-MB-231; assay: Antiproliferative activity against human MDA-MB-231 cells assessed as inhibition of cell viability measured for 3 to 5 days by alamar blue staining based assay; format: functional

Sequence of Aurora kinase A (O14965 whole entry): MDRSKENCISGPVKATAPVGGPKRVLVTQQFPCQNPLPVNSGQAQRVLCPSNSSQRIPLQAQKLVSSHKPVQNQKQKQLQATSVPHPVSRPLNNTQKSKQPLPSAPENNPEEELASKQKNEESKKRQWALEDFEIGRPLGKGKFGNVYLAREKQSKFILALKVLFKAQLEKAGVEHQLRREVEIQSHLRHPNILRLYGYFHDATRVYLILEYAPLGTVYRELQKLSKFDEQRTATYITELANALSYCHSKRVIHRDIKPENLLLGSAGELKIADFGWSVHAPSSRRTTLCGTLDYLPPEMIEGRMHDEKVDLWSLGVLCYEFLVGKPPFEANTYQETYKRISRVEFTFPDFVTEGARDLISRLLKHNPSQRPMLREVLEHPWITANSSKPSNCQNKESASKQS
Sequence of Histone-lysine N-methyltransferase SETD7 (Homo sapiens) (Q8WTS6 whole entry): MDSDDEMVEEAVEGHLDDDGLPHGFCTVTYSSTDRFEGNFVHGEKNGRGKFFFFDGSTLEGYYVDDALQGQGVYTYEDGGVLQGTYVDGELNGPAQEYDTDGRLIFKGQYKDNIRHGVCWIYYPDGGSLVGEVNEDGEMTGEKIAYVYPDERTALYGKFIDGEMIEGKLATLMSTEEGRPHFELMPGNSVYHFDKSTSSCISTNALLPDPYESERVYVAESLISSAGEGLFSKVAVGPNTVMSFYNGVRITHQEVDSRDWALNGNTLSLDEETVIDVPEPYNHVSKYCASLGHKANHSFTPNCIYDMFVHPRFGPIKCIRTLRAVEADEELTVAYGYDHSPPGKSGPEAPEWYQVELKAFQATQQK
Sequence of Histone-lysine N-methyltransferase, H3 lysine-79 specific (Homo sapiens) (Q8TEK3 whole entry, looked up): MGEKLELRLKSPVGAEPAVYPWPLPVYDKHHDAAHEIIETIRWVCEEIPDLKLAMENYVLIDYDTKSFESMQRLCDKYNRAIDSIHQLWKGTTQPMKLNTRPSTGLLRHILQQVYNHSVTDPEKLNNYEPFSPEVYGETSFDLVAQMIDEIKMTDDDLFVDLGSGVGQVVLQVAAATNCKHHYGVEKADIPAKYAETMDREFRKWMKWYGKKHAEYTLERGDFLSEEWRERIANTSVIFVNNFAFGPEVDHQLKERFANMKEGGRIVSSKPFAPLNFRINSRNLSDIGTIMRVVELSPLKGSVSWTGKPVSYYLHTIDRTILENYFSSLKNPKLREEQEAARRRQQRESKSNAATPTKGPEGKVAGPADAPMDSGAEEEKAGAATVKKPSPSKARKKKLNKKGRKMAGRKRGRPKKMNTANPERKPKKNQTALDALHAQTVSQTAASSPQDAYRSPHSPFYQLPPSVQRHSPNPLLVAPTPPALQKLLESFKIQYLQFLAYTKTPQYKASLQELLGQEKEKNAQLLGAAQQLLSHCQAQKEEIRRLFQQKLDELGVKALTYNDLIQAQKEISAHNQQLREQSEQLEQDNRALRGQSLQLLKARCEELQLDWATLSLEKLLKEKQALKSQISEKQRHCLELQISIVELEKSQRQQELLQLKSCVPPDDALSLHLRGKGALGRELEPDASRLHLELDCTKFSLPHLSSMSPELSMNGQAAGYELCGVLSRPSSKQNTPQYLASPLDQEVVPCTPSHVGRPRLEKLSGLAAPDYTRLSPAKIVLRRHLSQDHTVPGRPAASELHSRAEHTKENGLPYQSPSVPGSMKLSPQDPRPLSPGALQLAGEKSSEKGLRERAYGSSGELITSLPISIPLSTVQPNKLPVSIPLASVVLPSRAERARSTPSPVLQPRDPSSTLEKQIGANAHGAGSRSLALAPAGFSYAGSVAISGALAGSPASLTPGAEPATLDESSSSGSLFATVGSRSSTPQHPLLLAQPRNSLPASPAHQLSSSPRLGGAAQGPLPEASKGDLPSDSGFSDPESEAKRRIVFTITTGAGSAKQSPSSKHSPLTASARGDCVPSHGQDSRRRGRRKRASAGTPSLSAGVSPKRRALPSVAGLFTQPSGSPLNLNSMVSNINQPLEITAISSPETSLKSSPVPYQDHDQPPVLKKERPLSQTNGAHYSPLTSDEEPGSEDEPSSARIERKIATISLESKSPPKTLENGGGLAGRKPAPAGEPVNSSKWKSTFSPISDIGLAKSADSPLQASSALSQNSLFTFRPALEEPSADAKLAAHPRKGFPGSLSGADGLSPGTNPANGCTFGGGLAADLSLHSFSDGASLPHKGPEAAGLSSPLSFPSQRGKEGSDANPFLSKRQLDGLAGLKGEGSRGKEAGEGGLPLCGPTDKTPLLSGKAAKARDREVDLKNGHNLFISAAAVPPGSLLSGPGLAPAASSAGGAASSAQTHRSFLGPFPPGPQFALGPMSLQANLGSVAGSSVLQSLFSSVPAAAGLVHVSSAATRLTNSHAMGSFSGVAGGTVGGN
Sequence of Protein arginine N-methyltransferase 3 (Homo sapiens) (O60678 2-531 limits assumed): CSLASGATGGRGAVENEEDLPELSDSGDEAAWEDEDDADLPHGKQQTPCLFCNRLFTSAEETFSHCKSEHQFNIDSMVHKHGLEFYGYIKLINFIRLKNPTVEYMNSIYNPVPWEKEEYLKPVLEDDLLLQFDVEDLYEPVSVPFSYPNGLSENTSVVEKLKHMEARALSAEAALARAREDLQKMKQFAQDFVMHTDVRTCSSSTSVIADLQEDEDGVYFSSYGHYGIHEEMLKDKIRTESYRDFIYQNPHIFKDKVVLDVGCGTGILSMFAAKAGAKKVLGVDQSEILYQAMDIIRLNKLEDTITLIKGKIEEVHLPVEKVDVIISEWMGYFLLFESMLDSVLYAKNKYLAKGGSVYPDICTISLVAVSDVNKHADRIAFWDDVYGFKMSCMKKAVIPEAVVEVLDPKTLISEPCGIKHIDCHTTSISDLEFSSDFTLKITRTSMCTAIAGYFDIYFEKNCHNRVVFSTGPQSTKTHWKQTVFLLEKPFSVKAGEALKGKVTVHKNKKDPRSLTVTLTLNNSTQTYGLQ
Sequence of Ribosomal protein S6 kinase alpha-6 (Q9UK32 whole entry): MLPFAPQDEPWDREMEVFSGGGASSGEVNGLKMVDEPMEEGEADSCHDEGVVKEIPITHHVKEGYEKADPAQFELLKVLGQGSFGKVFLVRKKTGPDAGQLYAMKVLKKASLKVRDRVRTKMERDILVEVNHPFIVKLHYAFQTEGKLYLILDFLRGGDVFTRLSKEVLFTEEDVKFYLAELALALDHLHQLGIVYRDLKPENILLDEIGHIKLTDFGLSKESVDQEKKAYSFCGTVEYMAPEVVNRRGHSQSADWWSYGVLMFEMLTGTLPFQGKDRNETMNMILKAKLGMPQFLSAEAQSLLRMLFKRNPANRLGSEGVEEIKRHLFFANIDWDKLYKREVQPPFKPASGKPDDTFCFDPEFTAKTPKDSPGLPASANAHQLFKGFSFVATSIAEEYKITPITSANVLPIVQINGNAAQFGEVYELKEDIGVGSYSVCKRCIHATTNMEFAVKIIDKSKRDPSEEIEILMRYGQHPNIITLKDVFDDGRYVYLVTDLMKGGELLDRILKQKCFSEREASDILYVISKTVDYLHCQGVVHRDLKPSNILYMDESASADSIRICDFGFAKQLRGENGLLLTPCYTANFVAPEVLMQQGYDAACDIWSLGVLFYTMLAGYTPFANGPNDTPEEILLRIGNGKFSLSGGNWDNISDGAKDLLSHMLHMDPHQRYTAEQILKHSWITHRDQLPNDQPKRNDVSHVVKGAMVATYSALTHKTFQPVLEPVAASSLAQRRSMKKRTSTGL
Sequence of Histone-lysine N-methyltransferase NSD2 (Homo sapiens) (O96028 whole entry): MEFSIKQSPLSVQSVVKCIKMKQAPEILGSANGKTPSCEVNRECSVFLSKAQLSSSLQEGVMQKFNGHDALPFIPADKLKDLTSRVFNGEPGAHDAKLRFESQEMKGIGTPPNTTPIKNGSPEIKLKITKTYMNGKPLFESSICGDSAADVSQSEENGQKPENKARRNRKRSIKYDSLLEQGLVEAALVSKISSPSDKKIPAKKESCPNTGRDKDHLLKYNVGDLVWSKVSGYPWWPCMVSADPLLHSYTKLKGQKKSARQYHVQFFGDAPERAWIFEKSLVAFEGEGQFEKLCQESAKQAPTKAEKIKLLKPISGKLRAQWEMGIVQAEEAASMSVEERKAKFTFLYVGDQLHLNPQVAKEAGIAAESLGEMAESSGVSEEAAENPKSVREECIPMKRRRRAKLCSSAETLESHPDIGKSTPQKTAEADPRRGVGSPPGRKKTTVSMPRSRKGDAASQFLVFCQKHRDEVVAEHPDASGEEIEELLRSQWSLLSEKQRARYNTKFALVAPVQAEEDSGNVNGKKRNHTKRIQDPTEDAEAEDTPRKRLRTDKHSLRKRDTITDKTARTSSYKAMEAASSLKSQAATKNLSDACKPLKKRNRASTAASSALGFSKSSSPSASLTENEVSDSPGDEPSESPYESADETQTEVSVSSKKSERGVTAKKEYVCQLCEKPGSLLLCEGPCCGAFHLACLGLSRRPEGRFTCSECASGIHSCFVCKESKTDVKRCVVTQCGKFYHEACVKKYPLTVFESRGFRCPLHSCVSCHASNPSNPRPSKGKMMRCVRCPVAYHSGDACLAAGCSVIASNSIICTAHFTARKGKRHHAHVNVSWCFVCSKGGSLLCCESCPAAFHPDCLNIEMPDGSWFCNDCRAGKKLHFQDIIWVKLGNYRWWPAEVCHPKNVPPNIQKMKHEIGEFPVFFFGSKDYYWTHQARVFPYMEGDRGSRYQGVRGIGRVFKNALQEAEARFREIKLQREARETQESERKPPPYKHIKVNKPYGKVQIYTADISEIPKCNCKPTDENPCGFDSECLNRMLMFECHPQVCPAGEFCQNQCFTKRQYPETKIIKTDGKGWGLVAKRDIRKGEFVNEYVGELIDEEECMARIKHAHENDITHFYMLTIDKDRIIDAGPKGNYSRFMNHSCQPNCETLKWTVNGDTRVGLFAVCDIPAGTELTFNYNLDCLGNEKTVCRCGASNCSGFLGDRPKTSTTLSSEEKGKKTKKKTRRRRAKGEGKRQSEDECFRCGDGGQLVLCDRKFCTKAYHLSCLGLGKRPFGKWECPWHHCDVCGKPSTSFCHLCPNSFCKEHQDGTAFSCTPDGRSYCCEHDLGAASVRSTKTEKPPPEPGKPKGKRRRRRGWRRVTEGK

- solubility kinetic [1]: 363 µg/mL (≈ 915 µM)
- deltaG [2]: -9.2 kcal/mol
- Kd [3]: 0.097 µM
- Ka [4]: 3.1 10^5/M/s
- Kdiss [5]: 3 10^-2/s
- inhibition [6]: inactive
- inhibition [7]: inactive
- inhibition [8]: inactive
- inhibition [9]: inactive
- inhibition [10]: inactive
- inhibition [11]: inactive
- inhibition [12]: inactive
- inhibition [13]: inactive
- inhibition [14]: inactive
- inhibition [15]: inactive
- inhibition [16]: inactive
- IC50 [17]: > 20 µM
- IC50 [18]: > 20 µM
- IC50 [19]: > 20 µM
- IC50 [20]: > 20 µM
- IC50 [21]: > 20 µM
- IC50 [22]: > 20 µM
- IC50 [23]: > 20 µM
- IC50 [24]: > 20 µM
- IC50 [25]: > 20 µM
- IC50 [26]: > 20 µM
- IC50 [27]: > 20 µM
- IC50 [29]: > 10 µM
- IC50 [30]: > 10 µM
- IC50 [31]: > 10 µM
SMILES: C[C@H]1CC(=O)Nc2cc(C(=O)NCCC3CC3)ccc2N1C(=O)N1CC2CC2C1 (stereo partly specified)
- IC50 [28]: > 10 µM
